Active and inactive are the calls of the source. The calls are words filed in the database; no cut-off is given here.
Columns and labels:
[1] = Displacement of [32P]NAADP from NAADP receptor in sea urchin microsomes after 90 mins by liquid scintillation counting; set-up: species or system Strongylocentrotus purpuratus, Microsome
How it was run: (§1)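 Competition binding in sea urchin egg homogenate: 0.2 nM [32P]NAADP plus seven competitor concentrations, incubated together 90 min at 4 °C, in triplicate. Filtered, washed, filter-bound radioactivity counted by liquid scintillation.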

[2] = (§2) Agonist activity at NAADP receptor in sea urchin egg homogenate assessed as induction of Ca2+ release by Fluo-3 staining based fluorimetric assay; assay type: functional, Strongylocentrotus purpuratus
[3] = tested on: Strongylocentrotus purpuratus; experiment: Agonist activity at NAADP receptor in sea urchin egg homogenate assessed as fold increase in EC50 for induction of Ca2+ release relative to NAADP; assay type: functional, tissue-based
[4] = tested on: Strongylocentrotus purpuratus; experiment: Binding affinity to NAADP receptor in sea urchin microsomes assessed as fold increase in IC50 for displacement of [32P]NAADP from receptor relative to NAADP; conditions: Microsome
How it was run: as §1, with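 “scintillation. IC50 from fitted curves over ≥3 experiments; fold value is relative to NAADP IC50.” for “scintillation.”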

[5] = tested on: Strongylocentrotus purpuratus; experiment: Agonist activity at NAADP receptor in sea urchin egg homogenate assessed as desensitization of NAADP-induced Ca2+ release at => 1 nM treated for 9 mins before NAADP challenge by Fluo-3 staining based fluorimetric assay; assay type: functional, tissue-based
How it was run: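 Strongylocentrotus purpuratus egg homogenate (1.25% v/v) diluted in intracellular medium: 250 mM potassium gluconate pH 7.2, 0.5 mM ATP, 4 mM […], creatinine kinase, 3 μM Fluo-3; 17 °C. Ca2+ release read as fluorescence (ex 490/em 535 nm); EC50 from plateau maximum vs concentration, mean of ≥3 determinations. For desensitization, 9 min pretreatment, then 1 μM NAADP challenge; mean±SEM, n = 3.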

[6] = tested on: Strongylocentrotus purpuratus; experiment: as §2; assay type: functional
[7] = tested on: Strongylocentrotus purpuratus; experiment: Agonist activity at NAADP receptor in sea urchin egg homogenate assessed as induction of Ca2+ release at 2 nM by Fluo-3 staining based fluorimetric assay; assay type: functional, tissue-based

Compound | IC50 [1] | EC50 [2] | fold change (FC) [3] | fold change (FC) [4] | Activity [6] | Activity [7] | Activity [5]
Nc1ncnc2c1ncn2[C@@H]1O[C@H](COP(=O)(O)OP(=O)(O)OC[C@@H]2O[C@H]([n+]3cc(C(=O)[O-])cc(C(=O)O)c3)[C@@H](O)[C@H]2O)[C@@H](O)[C@H]1OP(=O)(O)O | > 100 µM | > 1000 µM | > 50000 | > 60000 | – | – | Active
CCCCc1cc[n+]([C@H]2O[C@@H](COP(=O)(O)OP(=O)(O)OC[C@H]3O[C@@H](n4cnc5c(N)ncnc54)[C@H](OP(=O)(O)O)[C@@H]3O)[C@H](O)[C@@H]2O)cc1C(=O)[O-] | 0.465 µM | > 1000 µM | > 50000 | 303 | – | – | Active
[N-]=[N+]=Nc1cc(C(=O)[O-])c[n+]([C@H]2O[C@@H](COP(=O)(O)OP(=O)(O)OC[C@H]3O[C@@H](n4cnc5c(N)ncnc54)[C@H](OP(=O)(O)O)[C@@H]3O)[C@H](O)[C@@H]2O)c1 | 0.018 µM | 1.69 µM | 90 | 11 | – | – | Active
Nc1ncnc2c1ncn2[C@@H]1O[C@H](COP(=O)(O)OP(=O)(O)OC[C@@H]2O[C@H]([n+]3ccc(-c4ccccc4)c(C(=O)[O-])c3)[C@@H](O)[C@H]2O)[C@@H](O)[C@H]1OP(=O)(O)O | 0.859 µM | > 1000 µM | > 50000 | 540 | – | – | Active

Continued, in another order:

IC50 [1] | EC50 [2] | fold change (FC) [3] | fold change (FC) [4] | Activity [6] | Activity [7] | Compound | Activity [5]
0.037 µM | 0.352 µM | 18 | 23 | – | – | CCc1cc(C(=O)[O-])c[n+]([C@H]2O[C@@H](COP(=O)(O)OP(=O)(O)OC[C@H]3O[C@@H](n4cnc5c(N)ncnc54)[C@H](OP(=O)(O)O)[C@@H]3O)[C@H](O)[C@@H]2O)c1 | Active
– | – | – | – | Dose-dependent effect | – | Nc1ncnc2c1ncn2[C@@H]1O[C@H](COP(=O)(O)OP(=O)(O)OC[C@@H]2O[C@H]([n+]3cccc(C(=O)[O-])c3)[C@@H](O)[C@H]2O)[C@@H](O)[C@H]1OP(=O)(O)O | –
0.149 µM | 42.2 µM | 2200 | 93 | Dose-dependent effect | – | Cc1cc[n+]([C@H]2O[C@@H](COP(=O)(O)OP(=O)(O)OC[C@H]3O[C@@H](n4cnc5c(N)ncnc54)[C@H](OP(=O)(O)O)[C@@H]3O)[C@H](O)[C@@H]2O)cc1C(=O)[O-] | Active
0.0017 µM | 0.0274 µM | 1.5 | 1.1 | Dose-dependent effect | Active | Nc1cc(C(=O)[O-])c[n+]([C@H]2O[C@@H](COP(=O)(O)OP(=O)(O)OC[C@H]3O[C@@H](n4cnc5c(N)ncnc54)[C@H](OP(=O)(O)O)[C@@H]3O)[C@H](O)[C@@H]2O)c1 | Active
0.141 µM | 4.41 µM | 235 | 88 | – | – | Nc1cc[n+]([C@H]2O[C@@H](COP(=O)(O)OP(=O)(O)OC[C@H]3O[C@@H](n4cnc5c(N)ncnc54)[C@H](OP(=O)(O)O)[C@@H]3O)[C@H](O)[C@@H]2O)cc1C(=O)[O-] | Active
0.0019 µM | 0.043 µM | 2.3 | 1.2 | Dose-dependent effect | Active | Cc1cc(C(=O)[O-])c[n+]([C@H]2O[C@@H](COP(=O)(O)OP(=O)(O)OC[C@H]3O[C@@H](n4cnc5c(N)ncnc54)[C@H](OP(=O)(O)O)[C@@H]3O)[C@H](O)[C@@H]2O)c1 | Active
